Experimental data as given in ChEMBL document CHEMBL1141948, “Selective and orally bioavailable phenylglycine tissue factor/factor VIIa inhibitors” (Bioorg Med Chem Lett, 2005).

Columns and labels:
Coagulation factor X [1] = target: T1, Coagulation factor X (Homo sapiens, UniProt P00742); experiment: Binding affinity to FXa
Homo sapiens = species on record: Homo sapiens; experiment: Ratio of activated partial thromboplastin time against prothrombin time (aPTT/PT); type: functional
[2] = target: Coagulation factor VII/tissue factor (Homo sapiens, UniProt P08709); experiment: Binding affinity to FVIIa/TF; type: protein-complex assay
Chain of Coagulation factor VII/tissue factor (P08709 61-212 limits assumed): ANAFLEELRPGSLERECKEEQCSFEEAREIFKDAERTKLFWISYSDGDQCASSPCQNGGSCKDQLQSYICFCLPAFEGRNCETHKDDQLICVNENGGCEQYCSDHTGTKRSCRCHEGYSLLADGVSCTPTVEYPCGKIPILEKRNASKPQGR
Chain of Coagulation factor VII/tissue factor (P08709 213-466 limits assumed): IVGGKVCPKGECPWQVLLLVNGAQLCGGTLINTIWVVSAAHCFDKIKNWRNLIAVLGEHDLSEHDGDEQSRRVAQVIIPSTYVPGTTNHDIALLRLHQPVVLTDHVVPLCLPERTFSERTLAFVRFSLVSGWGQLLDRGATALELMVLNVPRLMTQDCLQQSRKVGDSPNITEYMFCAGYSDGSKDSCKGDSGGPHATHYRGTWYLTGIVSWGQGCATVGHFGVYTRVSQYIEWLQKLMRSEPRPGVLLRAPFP
Chain of Coagulation factor VII/tissue factor (P13726 33-295 partner limits assumed): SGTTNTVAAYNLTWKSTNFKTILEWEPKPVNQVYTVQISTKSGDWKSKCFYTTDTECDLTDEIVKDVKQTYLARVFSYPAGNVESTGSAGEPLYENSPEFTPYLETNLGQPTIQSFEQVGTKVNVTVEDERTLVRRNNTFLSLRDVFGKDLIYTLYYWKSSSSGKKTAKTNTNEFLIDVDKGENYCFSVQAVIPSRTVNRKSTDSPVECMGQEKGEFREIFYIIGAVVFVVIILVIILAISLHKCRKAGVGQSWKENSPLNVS

[3] = target: Coagulation factor VII/tissue factor (Homo sapiens) (UniProt P08709+P13726); conditions: Plasma
Coagulation factor X [4] = target: T1, Coagulation factor X; experiment: Activated partial thromboplastin time; type: functional
In short: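 Human citrated plasma spiked with at least six inhibitor concentrations; intrinsic-pathway clotting started with Actin FS (ellagic acid in soy phosphatides). Clotting time read by turbidity. Concentration doubling control clotting time (EC50) obtained by fitting data to exponential regression.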

Prothrombin = Prothrombin (Homo sapiens, UniProt P00734); experiment: Binding affinity to thrombin
Trypsin = Trypsin (Homo sapiens, UniProt P07477+P07478+P35030); experiment: Binding affinity to trypsin; type: protein assay
[5] = Half life in rat administered with 6.1 mg/kg, iv; type: ADME, organism-based; set-up: dose 6.1 mg/kg, route intravenous; conditions: in vivo
In short: (§1)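 Rat pharmacokinetics with intravenous and oral dosing at the stated doses (mg/kg). Half-lives determined for iv and po routes; clearance (ml/min/kg), steady-state volume of distribution (l/kg) and oral bioavailability (%) derived.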

[6] = Oral bioavailability in rat at 6.1 mg/kg; type: ADME, organism-based; conditions: in vivo; in short: as §1
[7] = Volume of distribution in rat at 6.1 mg/kg; type: ADME, organism-based; set-up: dose 6.1 mg/kg; conditions: in vivo, read-out: Vdss; in short: as §1
[8] = Clearance in rat at 6.1 mg/kg; type: ADME, organism-based; set-up: dose 6.1 mg/kg; conditions: in vivo; in short: as §1
[9] = Half life in rat administered with 3 mg/kg, iv; type: ADME, organism-based; set-up: dose 3 mg/kg, route intravenous; conditions: in vivo; in short: as §1
[10] = Volume of distribution in rat at 3 mg/kg; type: ADME, organism-based; set-up: dose 3 mg/kg; conditions: in vivo, read-out: Vdss; in short: as §1
[11] = Clearance in rat at 3 mg/kg; type: ADME, organism-based; set-up: dose 3 mg/kg; conditions: in vivo; in short: as §1
[12] = Oral bioavailability in rat at 10.3 mg/kg; type: ADME, organism-based; conditions: in vivo
[13] = Half life in rat administered with 10.3 mg/kg, po; type: ADME, organism-based; set-up: dose 10.3 mg/kg, route oral; conditions: in vivo
[14] = Half life in rat administered with 10 mg/kg, iv; type: ADME, organism-based; set-up: dose 10 mg/kg, route intravenous; conditions: in vivo; in short: as §1
[15] = Oral bioavailability in rat at 10 mg/kg; type: ADME, organism-based; conditions: in vivo; in short: as §1
[16] = Half life in rat administered with 10 mg/kg, po; type: ADME, organism-based; set-up: dose 10 mg/kg, route oral; conditions: in vivo; in short: as §1

T1 sequence (P00742 41-179 limits assumed): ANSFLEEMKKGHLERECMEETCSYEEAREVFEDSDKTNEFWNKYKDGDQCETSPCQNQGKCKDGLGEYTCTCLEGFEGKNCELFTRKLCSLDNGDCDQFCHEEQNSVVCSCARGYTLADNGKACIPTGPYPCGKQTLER
T1 sequence (P00742 235-488 limits assumed): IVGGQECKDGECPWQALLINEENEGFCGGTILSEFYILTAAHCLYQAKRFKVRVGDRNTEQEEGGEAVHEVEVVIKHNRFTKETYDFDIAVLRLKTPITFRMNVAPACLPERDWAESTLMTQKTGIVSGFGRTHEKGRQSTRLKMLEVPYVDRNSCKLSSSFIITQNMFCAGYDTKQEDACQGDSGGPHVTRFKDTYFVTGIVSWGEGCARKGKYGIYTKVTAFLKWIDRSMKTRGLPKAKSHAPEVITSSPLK

Row | Structure (SMILES) | Ki (Coagulation factor X [1]) | Ki [2] | 2PT [3] | 2aPTT (Coagulation factor X [4]) | Ki (Prothrombin) | Ki (Trypsin) | Ratio (Homo sapiens) | other results
1 | CCOc1cc(OC2CCN(C)CC2)cc(C(Nc2ccc(C(=N)N)cc2)C(=O)O)c1 (stereo unspecified) | 1600 nM |  |  | 22.3 µM | 9900 nM | 8600 nM |  | 
2 | C=Cc1cc(OC2CCOCC2)cc(C(Nc2ccc(C(=N)N)cc2)C(=O)O)c1 (stereo unspecified) | 13300 nM | 69 nM | 5.9 µM | 23.7 µM | 2900 nM | 8700 nM | 4 | 
3 | CCOc1cc(OC2CCN(S(C)(=O)=O)CC2)cc(C(Nc2ccc(C(=N)N)cc2)C(=O)O)c1 (stereo unspecified) | 4400 nM | 180 nM | 4.8 µM | 26.9 µM | > 3500 nM | 3500 nM | 5.6 | 
4 | C#Cc1cc(OC2CCOCC2)cc(C(Nc2ccc(C(=N)N)cc2)C(=O)O)c1 (stereo unspecified) | 2900 nM | 38 nM | 3.4 µM | 14.3 µM | 4700 nM | 1900 nM | 4.2 | 
5 | CCOc1cc(O[C@H]2CC[C@H](O)CC2)cc(C(Nc2ccc(C(=N)N)cc2)C(=O)O)c1 (stereo partly specified) | 12200 nM | 110 nM | 5.4 µM | 29.4 µM | 5500 nM | 4000 nM | 5.4 | 
6 | CCc1cc(OC2CCOCC2)cc(C(Nc2ccc(C(=N)N)cc2)C(=O)O)c1 (stereo unspecified) | > 7500 nM |  |  | 15.6 µM | 1600 nM | 4800 nM |  | 
7 | C#Cc1cc(O[C@H]2CCOC2)cc(C(Nc2ccc(C(=N)N)cc2)C(=O)O)c1 (stereo partly specified) | 2600 nM | 65 nM | 4.3 µM | 12.9 µM | 9500 nM | 5400 nM | 3 | 
8 | C#Cc1cc(O[C@@H]2CCOC2)cc(C(Nc2ccc(C(=N)N)cc2)C(=O)O)c1 (stereo partly specified) | 15300 nM | 129 nM | 9.1 µM | 34 µM | 8800 nM | 6600 nM | 3.7 | 
9 | CCOc1cc(OCC)cc(C(Nc2ccc(C(=N)NO)cc2)C(=O)O)c1 (stereo unspecified) |  |  |  |  |  |  |  | bioavailability [12]: 30%; half-life [13]: 5 h
10 | CCOc1cc(OC2CCOCC2)cc(C(Nc2ccc(C(=N)N)cc2)C(=O)O)c1 (stereo unspecified) | 2900 nM | 140 nM | 4.8 µM | 19.8 µM | > 6600 nM | 7000 nM | 4.1 | 
11 | CCOC(=O)C(Nc1ccc(C(=N)NO)cc1)c1cc(OCC)cc(OCC)c1 (stereo unspecified) |  |  |  |  |  |  |  | half-life [14]: 3.5 h; bioavailability [15]: 100%; half-life [16]: 4.8 h
12 | CCOC(=O)C(Nc1ccc(C(=N)NO)cc1)c1cc(OCC)cc(O[C@H]2CCOC2)c1 (stereo partly specified) |  |  |  |  |  |  |  | half-life [14]: 0.9 h; bioavailability [15]: 15%; half-life [16]: 4.1 h

More lines, main results first:

Row | Ki (Coagulation factor X [1]) | Ki [2] | 2PT [3] | 2aPTT (Coagulation factor X [4]) | Ki (Prothrombin) | Ki (Trypsin) | Structure (SMILES) | Ratio (Homo sapiens) | other results
13 | 1400 nM | 130 nM | 35.6 µM | 69.9 µM | 7300 nM | > 68000 nM | CCOc1cc(-c2ccccc2)cc(C(Nc2ccc(C(=N)N)cc2)C(=O)O)c1 (stereo unspecified) | 2 | 
14 | 5600 nM |  |  |  | > 35000 nM | 16900 nM | CCOc1cc(OCC)cc(C(Nc2ccc(C(=N)N)cc2)C(=O)O)c1 (stereo unspecified) |  | half-life [5]: 2.9 h; bioavailability [6]: 2%; Vd [7]: 0.3 L/kg; clearance [8]: 2.6 mL/min/kg
15 | 9100 nM |  |  | 51.7 µM | 11300 nM | 9900 nM | CCOc1cc(O[C@@H]2CCOC2)cc(C(Nc2ccc(C(=N)N)cc2)C(=O)O)c1 (stereo partly specified) |  | 
16 | 1500 nM |  |  | 10.3 µM | 4600 nM | 4500 nM | CCOc1cc(O[C@H]2CCOC2)cc([C@@H](Nc2ccc(C(=N)N)cc2)C(=O)O)c1 |  | 
17 | 2300 nM |  |  | 17.2 µM | 8600 nM | 7300 nM | CCOc1cc(O[C@H]2CCOC2)cc(C(Nc2ccc(C(=N)N)cc2)C(=O)O)c1 (stereo partly specified) |  | half-life [9]: 1.4 h; Vd [10]: 0.5 L/kg; clearance [11]: 5.7 mL/min/kg
18 | 2200 nM | 510 nM | 11.8 µM | 57.6 µM | 10200 nM | 8000 nM | CCOc1cc(-c2cccnc2)cc(C(Nc2ccc(C(=N)N)cc2)C(=O)O)c1 (stereo unspecified) | 4.9 | 
19 | 790 nM | 28 nM | 8.8 µM |  | 85 nM | 1000 nM | CCOc1cc(C(Nc2ccc(C(=N)N)cc2)C(=O)O)ccc1OCc1ccccc1 (stereo unspecified) |  | 
20 | 730 nM | 61 nM | 11.9 µM |  | 74 nM | 310 nM | COc1cc(C(Nc2ccc(C(=N)N)cc2)C(=O)O)ccc1OCc1ccccc1 (stereo unspecified) |  | 
